Test results from ChEMBL document CHEMBL3407457, “Microwave-assisted synthesis of certain pyrrolylpyridines, some derived ring systems and their evaluation as anticancer and antioxidant agents” (Eur J Med Chem, 2015).
The source made the active and inactive calls. No cut-off for these calls is given here.

How the values were obtained:
Format in all cases: functional
[1] = tested on: EKVX; assay: Growth inhibition of human EKVX cells at 10 uM after 48 hrs by sulforhodamine B assay
How it was run: (§1)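 NCI-60 primary screen: cells given a single 10 µM dose under 48 h continuous exposure. Growth/viability estimated by sulforhodamine B protein assay. Reported as percent growth of treated cells (mean graph), expressed as percent growth inhibition.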

[2] = Growth inhibition of human HOP92 cells at 10 uM after 48 hrs by sulforhodamine B assay; settings: HOP-92, 48 h, read-out: GI; how it was run: as §1
[3] = tested on: NCI-H522; assay: Growth inhibition of human NCI-H522 cells at 10 uM after 48 hrs by sulforhodamine B assay; how it was run: as §1
[4] = tested on: HCT-116; assay: Growth inhibition of human HCT116 cells at 10 uM after 48 hrs by sulforhodamine B assay; how it was run: as §1
[5] = Growth inhibition of human HCT15 cells at 10 uM after 48 hrs by sulforhodamine B assay; settings: HCT-15, 48 h, read-out: GI; how it was run: as §1
[6] = tested on: Hs-578T; assay: Growth inhibition of human Hs 578T cells at 10 uM after 48 hrs by sulforhodamine B assay; how it was run: as §1
[7] = tested on: MDA-MB-468; assay: Growth inhibition of human MDA-MB-468 cells at 10 uM after 48 hrs by sulforhodamine B assay; how it was run: as §1
[8] = tested on: T47D; assay: Growth inhibition of human T47D cells at 10 uM after 48 hrs by sulforhodamine B assay; settings: read-out: GI; how it was run: as §1
[9] = tested on: IGROV-1; assay: Growth inhibition of human IGROV1 cells at 10 uM after 48 hrs by sulforhodamine B assay; settings: IGROV-1, 48 h, read-out: GI; how it was run: as §1
[10] = Growth inhibition of human OVCAR4 cells at 10 uM after 48 hrs by sulforhodamine B assay; settings: OVCAR-4, 48 h, read-out: GI; how it was run: as §1
[11] = tested on: CCRF-CEM; assay: Growth inhibition of human CCRF-CEM cells at 10 uM after 48 hrs by sulforhodamine B assay; settings: read-out: GI; how it was run: as §1
[12] = tested on: HL-60(TB); assay: Growth inhibition of human HL-60(TB) cells at 10 uM after 48 hrs by sulforhodamine B assay; settings: HL-60, 48 h, read-out: GI
How it was run: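 NCI-60 one-dose primary screen, HL-60(TB) within the leukemia subpanel. Single 10 µM concentration, 48 h continuous exposure. Growth estimated by sulforhodamine B protein assay. Percent growth of treated cells expressed as percentage growth inhibition (GI%).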

[13] = tested on: K562; assay: Growth inhibition of human K562 cells at 10 uM after 48 hrs by sulforhodamine B assay; how it was run: as §1
[14] = Growth inhibition of human MOLT4 cells at 10 uM after 48 hrs by sulforhodamine B assay; settings: MOLT-4, 48 h, read-out: GI; how it was run: as §1
[15] = Growth inhibition of human RPMI8226 cells at 10 uM after 48 hrs by sulforhodamine B assay; settings: RPMI-8226, 48 h, read-out: GI; how it was run: as §1
[16] = tested on: A498; assay: Growth inhibition of human A498 cells at 10 uM after 48 hrs by sulforhodamine B assay; settings: A498, 48 h, read-out: GI; how it was run: as §1
[17] = tested on: ACHN; assay: Growth inhibition of human ACHN cells at 10 uM after 48 hrs by sulforhodamine B assay; how it was run: as §1
[18] = tested on: CAKI-1; assay: Growth inhibition of human CAKI-1 cells at 10 uM after 48 hrs by sulforhodamine B assay; how it was run: as §1
[19] = tested on: UO-31; assay: Growth inhibition of human UO31 cells at 10 uM after 48 hrs by sulforhodamine B assay; how it was run: as §1
[20] = tested on: LOX IMVI; assay: Growth inhibition of human LOXIMVI cells at 10 uM after 48 hrs by sulforhodamine B assay; how it was run: as §1
[21] = tested on: SK-MEL-5; assay: Growth inhibition of human SK-MEL-5 cells at 10 uM after 48 hrs by sulforhodamine B assay; how it was run: as §1
[22] = Growth inhibition of human UACC62 cells at 10 uM after 48 hrs by sulforhodamine B assay; settings: UACC-62, 48 h, read-out: GI; how it was run: as §1
[23] = tested on: PC-3; assay: Growth inhibition of human PC3 cells at 10 uM after 48 hrs by sulforhodamine B assay; how it was run: as §1
[24] = tested on: SNB-75; assay: Growth inhibition of human SNB75 cells at 10 uM after 48 hrs by sulforhodamine B assay; how it was run: as §1
[25] = tested on: U-251; assay: Growth inhibition of human U251 cells at 10 uM after 48 hrs by sulforhodamine B assay; how it was run: as §1

With `CC1CCCc2c1nc1ncn3ncnc3c1c2-c1cccn1C` (stereo not given) the “growth inhibition (GI)” value [1] was “inactive”, the inhibition of growth at 10 µM [2] was 10.1% and the “growth inhibition (GI)” value [3] was “inactive”. For the same molecule, the “growth inhibition (GI)” value [4] was “inactive”, the inhibition of growth at 10 µM [5] was 6.3% and the “growth inhibition (GI)” value [6] was “inactive”. The “growth inhibition (GI)” value [7] was “inactive”, the inhibition of growth at 10 µM [8] was 11.8% and the inhibition of growth at 10 µM [9] was 7.9%. It also gave an inhibition of growth at 10 µM [10] of 6.1%, an inhibition of growth at 10 µM [11] of 10.3% and an inhibition of growth at 10 µM [12] of 8.5%. For the same molecule, the “growth inhibition (GI)” value [13] was “inactive”, the inhibition of growth at 10 µM [14] was 20.4% and the inhibition of growth at 10 µM [15] was 12.2%. The inhibition of growth at 10 µM [16] was 5.7%, the “growth inhibition (GI)” value [17] was “inactive” and the “growth inhibition (GI)” value [18] was “inactive”. For the same molecule, the “growth inhibition (GI)” value [19] was “inactive”, the “growth inhibition (GI)” value [20] was “inactive” and the “growth inhibition (GI)” value [21] was “inactive”. The inhibition of growth at 10 µM [22] was 8.3%, the “growth inhibition (GI)” value [23] was “inactive” and the “growth inhibition (GI)” value [24] was “inactive”. The “growth inhibition (GI)” value [25] was “inactive”.
